Non-standard residues stand in square brackets, D forms with d. No end group written: not given here. pS = N[C@@H](COP(=O)(O)O)C(=O)O
Columns and labels:
[1] = tested on: chaperone-mediated autophagy (CMA) in NIH3T3 cells; experiment: CMA activity, KFERQ-PA-mCherry1 reporter; assay type: cell-based, mouse; settings: NIH3T3, serum-free medium, 10 and 30 μM peptide, 12 h; N > 50 cells; Fig. 4
Method in brief: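 NIH3T3 cells stably expressing the photoactivable KFERQ-PA-mCherry1 reporter were photoactivated, then kept in serum-free medium to maximally activate CMA, with or without 10 or 30 μM test peptide for 12 h. Scrambled and unphosphorylated peptides served as controls. Nuclei were stained with DAPI. Fluorescent puncta per cell were counted in at least 50 cells. Results are mean + SEM; Student t test.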

[2] = tested on: B cells from MRL/lpr mice; experiment: Internalization and colocalization in purified B cells, confocal microscopy; assay type: cell-based, mouse; settings: PBS-2% FCS
[3] = tested on: LAMP1; experiment: LAMP1 protein in purified B cells of treated mice, western immunoblotting; assay type: in vivo; settings: MRL/lpr mice, 100 μg P140/mouse/injection once or 6 times at daily intervals; Fig. 5F
Method in brief: (§1)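 MRL/lpr mice (10–13 wk old, 3 per group) received 100 μg test peptide per injection. Dosing was either once, with cells taken 5 d later, or 6 times at daily intervals, with cells taken 1 d after the last injection. Purified B cells were immunoblotted and band intensity was expressed relative to β-ACTA. Ratios were normalized to untreated MRL/lpr mice and given as mean of 3 mice + SD; at least 2 independent experiments.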

[4] = tested on: MRL/lpr lupus-prone mice; settings: cited from earlier work
[5] = tested on: lysosomes isolated from mouse liver; experiment: CMA in vitro: GAPDH binding and uptake by isolated lysosomes; assay type: biochemical
[6] = tested on: lupus patients; settings: phase II clinical trials; cited from earlier work
[7] = tested on: LAMP2A; experiment: Lamp2a mRNA in purified B cells, qRT-PCR; assay type: in vivo, mouse; settings: B cells of MRL/lpr mice; Fig. S13
[8] = tested on: HSPA8/HSC70/HSP73 chaperone; settings: cited from earlier work
[9] = tested on: CTSD; experiment: CTSD protein in purified B cells of treated mice, western immunoblotting; assay type: in vivo; settings: MRL/lpr mice, 100 μg P140/mouse/injection once or 6 times at daily intervals; Fig. 5F
Method in brief: as §1

[10] = tested on: MRL/lpr mice splenocytes; experiment: Intracellular localization in splenocytes after iv administration; assay type: in vivo, mouse; settings: 1 h after iv administration; Fig. S5
Method in brief: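 MRL/lpr mice (10–12 wk old) received 100 μg Alexa Fluor 488-labeled peptide intravenously. Splenocytes taken 1 h after injection were incubated for 30 min at 37°C in complete RPMI with 100 nM LysoTracker Red DND-99 or 500 nM MitoTracker Deep Red FM. After washing in the same medium, they were imaged immediately by confocal microscopy.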

[11] = Stability in matrices of isolated lysosomes; assay type: in vitro ADME; settings: pH 4.2, 5.3, 7.2
Method in brief: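 Peptide stability was tested in artificial lysosomal fluid at pH 4.2, 5.3 and 7.2. The fluid was supplemented with CTSD plus CTSL or with matrix extracted from isolated lysosomes. Samples were analysed by analytical RP-HPLC at 220 nm using water + 0.1% TFA and acetonitrile + 0.08% TFA eluents. Degradation was judged from the remaining intact-peptide peak area at several time intervals.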

[12] = target: HSPA8 (Bos taurus, UniProt P19120); experiment: HSPA8 ATPase activity; assay type: biochemical; settings: HSPA8 500 nM without HSP40; 100 μM ATP; 3 h at 37°C; luminescence; 3 independent experiments; Fig. 1D
HSPA8, sequence (P19120 whole entry): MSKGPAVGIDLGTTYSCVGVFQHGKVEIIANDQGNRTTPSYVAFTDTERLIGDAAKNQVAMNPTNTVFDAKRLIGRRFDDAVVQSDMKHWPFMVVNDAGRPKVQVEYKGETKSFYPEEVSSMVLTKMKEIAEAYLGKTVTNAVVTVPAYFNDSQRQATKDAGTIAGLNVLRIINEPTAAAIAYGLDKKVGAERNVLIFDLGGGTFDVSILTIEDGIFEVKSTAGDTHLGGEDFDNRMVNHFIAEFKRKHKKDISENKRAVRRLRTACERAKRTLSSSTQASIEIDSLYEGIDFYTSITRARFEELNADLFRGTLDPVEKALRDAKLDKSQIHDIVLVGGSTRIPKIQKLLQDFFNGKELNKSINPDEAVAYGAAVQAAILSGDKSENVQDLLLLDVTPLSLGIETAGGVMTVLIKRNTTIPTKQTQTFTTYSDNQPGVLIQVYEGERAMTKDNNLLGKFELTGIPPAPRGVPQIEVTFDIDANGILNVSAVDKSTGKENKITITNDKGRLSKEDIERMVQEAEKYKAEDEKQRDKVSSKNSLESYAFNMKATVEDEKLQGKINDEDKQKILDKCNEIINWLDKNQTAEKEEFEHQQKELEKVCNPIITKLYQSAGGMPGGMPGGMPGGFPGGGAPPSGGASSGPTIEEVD

[13] = tested on: chaperone-mediated autophagy (CMA) in NIH3T3 cells; experiment: CMA activity, KFERQ-PS-Dendra reporter, high-content microscopy; assay type: cell-based, mouse; settings: 6 P140 concentrations, serum, starvation, paraquat 50 μM, > 700 cells, compared to an inactive P140 analog, Fig. S9
[14] = tested on: major histocompatibility complex class II (MHCII) molecules; settings: cited from earlier work
[15] = tested on: CTSD/cathepsin D and CTSL/cathepsin L; experiment: Stability in artificial lysosomal fluid; assay type: in vitro ADME
[16] = target: HSPA8 N-terminal fragment 1-386 (nucleotide binding domain) (human, UniProt P11142 1-386); experiment: ELISA
HSPA8 N-terminal fragment 1-386 (nucleotide binding domain), sequence (P11142 1-386): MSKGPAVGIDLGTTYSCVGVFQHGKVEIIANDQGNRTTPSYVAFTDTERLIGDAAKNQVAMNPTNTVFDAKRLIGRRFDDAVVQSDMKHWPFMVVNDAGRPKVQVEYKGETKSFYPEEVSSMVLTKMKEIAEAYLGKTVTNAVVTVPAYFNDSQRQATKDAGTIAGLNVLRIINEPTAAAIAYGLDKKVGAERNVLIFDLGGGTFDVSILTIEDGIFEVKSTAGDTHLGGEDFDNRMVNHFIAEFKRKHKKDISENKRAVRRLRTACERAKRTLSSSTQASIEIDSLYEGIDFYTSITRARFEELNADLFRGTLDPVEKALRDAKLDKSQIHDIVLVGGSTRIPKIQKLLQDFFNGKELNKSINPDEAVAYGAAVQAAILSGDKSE

[17] = administered intravenously to MRL/lpr mice

Molecule: 131–151: unphosphorylated (nonprotective) peptide 131–151 of SNRNP70/U1–70K (RIHMVYSKRSGKPRGYAFIEY; UniProt P08621 131-151, looked up, fragment) [reference compound]
- CMA activity, average number of fluorescent puncta per cell [1]: did not observe any changes in CMA activity
- colocalization with early endosomal marker EEA1, ex vivo ([2]; 10 μM Alexa Fluor 488-labeled peptide, 15 min at 37°C, Fig. 3B, S6B, C): colocalization with EEA1 was hardly seen

Molecule: RIHMVYSKRpSGKPRGYAFIEY [P140]
- LAMP1 expression in purified B cells [3]: A similar trend was observed for LAMP1 expression
- protective effect in lupus-prone mice ([4]; MRL/lpr mice): displays protective properties
- MHCII expression ([4]; MRL/lpr mice, earlier work): decreases MHCII overexpression
- signs of systemic autoimmunity (proteinuria, vasculitis, dermatitis, anti-DNA antibody production) ([4]; MRL/lpr mice, earlier work): attenuates biological and clinical signs of systemic autoimmunity
- HSPA8 expression [4, 17]: decreases the HSPA8 overexpression observed in this murine strain
- autophagy markers SQSTM1/p62 and LC3-II [4, 17]: increases the accumulation of the autophagy markers SQSTM1/p62 (sequestosome 1) and LC3-II
- GAPDH associated with lysosomes, exogenous HSPA8 added ([5]; as above with exogenous HSPA8 in the incubation media, Fig. S10B): not even when exogenous HSPA8 was added
- uptake of GAPDH by lysosomes ([5]; difference of GAPDH with and without protease inhibitors, Fig. S10C, D): did not significantly modify binding or uptake of GAPDH by CMA
- GAPDH associated with lysosomes ([5]; lysosomes 75 μg protein pretreated with protease inhibitors, GAPDH 25 μg, 20 min at 37°C, pH 7.3, increasing peptide concentrations, immunoblot, Fig. S10A): did not modify the amount of GAPDH recovered in lysosomes
- binding of GAPDH to lysosomes ([5]; lysosomes without protease inhibitors, Fig. S10C, D): did not significantly modify binding or uptake of GAPDH by CMA
- protective effect in lupus patients [6]: displays protective properties
- Lamp2a mRNA level [7]: lack of change at the mRNA level
- binding to HSPA8 [8]: readily binds to HSPA8
- CTSD expression in purified B cells [9]: highly significant reduction
- localization by LysoTracker Red / MitoTracker Deep Red counterstaining [10]: accumulated into lysosomes
- stability over pH in CMA+ lysosomal extracts [11]: remains stable on a large range of pH
- endogenous HSPA8 ATPase activity [12]: effectively increase both the endogenous and HSP40-stimulated ATPase activities of HSPA8 in a peptide dose-dependent manner
- CMA activity, average number of puncta per cell [13]: significantly diminish CMA activity in a peptide concentration-dependent manner
- CMA activity, average number of fluorescent puncta per cell [1]: clearly diminished the average number of puncta per cell in a dose-dependent manner
- binding to MHCII molecules [14]: binds both the HSPA8/HSC70/HSP73 chaperone and major histocompatibility complex class II (MHCII) molecules
- entry pathway into B lymphocytes ([2]; B lymphocytes from 12-wk-old MRL/lpr mice, Alexa Fluor 488-labeled peptide 10 μM, 30 min at 37°C, confocal, Fig. 2A): endocytosed by a clathrin-dependent mechanism
- time for which the phosphoryl moiety was preserved ([15]; ALF, pH 4.2, 37°C, LC-MS, Fig. S8): about 2 h
- dependence of stability on pH ([15]; pH 5.3 and 7.2 compared to 4.2, medium not given): more stable at higher pH (5.3 and 7.2 compared to 4.2)

B1: P140 peptide (SNRNP70/U1-70K 131-151, phosphoserine 140) (peptide)
peptide: RIHMVYSKR[pS]GKPRGYAFIEY
- binding result [16]: binds
